Arr AP2 block = inhibitors of beta-arrestin/AP2 binding, primary screen, biochemical, GPCR trafficking, flow cytometry. actives 0.31% (n = 340,000). FITC-arrestin peptide / GST-AP2 beads; AP2 beta2 appendage carries R879A mutation. beta-arrestin 1 C-terminal peptide binding to AP2 beta2-adaptin appendage (human). inhibition, % at 10 µM;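 active = inhibition above a set limit, near 3 SD of compounds lacking own fluorescence, cut at about 54% in these data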;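 note: plate controls were DMSO wells for no effect and 5 µM unlabelled arrestin peptide for full effect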
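Test system: GST-tagged AP2 beta2-adaptin appendage (R879A) on 4 µm glutathione beads; also added: fluorescein-tagged arrestin peptide at 50 nM final; timing: 12 min plus 1 h, RT; signal: flow cytometry, FL1 (488/535 nm); read-out: percent drop in bead-associated FITC signal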
AHR activator = AHR activators, primary screen, cell-based, luminescence, luciferase reporter, human | activation, % at 5 µM | AHR-responsive luciferase reporter cells | actives 2.5% (n = 320,000) | AID 2796, 2010; in the data active = activation above about 47%;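 note: 0% = vehicle wells and 100% = reference agonist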
APOBEC3A inh = APOBEC3A ssDNA deaminase inhibitors, primary screen, selectivity assay for APOBEC3G inhibitor project, biochemical, FAM/TAMRA oligo cleavage fluorescence; recombinant A3A, FAM/TAMRA ssDNA deamination fluorescence; AID 493011, 2011; inhibition, % at 20 µM; actives 0.41% (n = 330,000);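 active = at least 40% inhibition at 20 µM here, with at most 30% in a related deaminase screen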;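 note: plate controls were A3A with DMSO for no effect and wells lacking A3A enzyme for full effect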
APOBEC3G inh = APOBEC3G DNA deaminase inhibitors, primary screen, biochemical, fluorescence, single-stranded DNA substrate, uHTS; inhibition, % at 20 µM; DNA dC->dU-editing enzyme APOBEC-3G (Homo sapiens), Q9HC16; actives 0.28% (n = 330,000); recombinant A3G, ssDNA deamination FAM/TAMRA fluorescence;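 active = inhibition of at least 40% at 20 µM, with no more than 30% in the related APOBEC3A deaminase screen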;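 note: plate controls were DMSO wells with A3G for no effect and wells lacking A3G enzyme for full effect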
PolyA inh = polyadenylation inhibitors in yeast reporter cells, primary screen, luminescence, S. cerevisiae; S. cerevisiae SKY197-pL101 polyadenylation reporter, beta-gal luminescence; efflux-impaired pdr1/pdr3 knockout yeast; score 100 = 6 SD above DMSO; activity score, % at 12 µM; actives 0.02% (n = 300,000); AID 1875, 2009;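 active = lowest replicate activity score at least 50, where 100 means six control SD above control mean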;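 note: yeast exposed to compound for 9 h at 30 °C; higher score means more reporter readthrough which indicates perturbed polyadenylation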
UCH37 DUB inh = inhibitors of human UCH37 deubiquitinase, primary screen, biochemical, Ub-AMC cleavage, fluorescence; Ubiquitin carboxyl-terminal hydrolase isozyme L5 (Homo sapiens), Q9Y5K5; purified proteasome/UCH37; inhibition, % (concentration not given with the values); actives 0.33% (n = 330,000); AID 588478, 2011;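 active = mean inhibition over replicate wells above about 20%, limit read from the data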;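 note: 0% = compound-free wells with enzyme and 100% = wells lacking proteasome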
Target sequence (Q9Y5K5 whole entry, looked up): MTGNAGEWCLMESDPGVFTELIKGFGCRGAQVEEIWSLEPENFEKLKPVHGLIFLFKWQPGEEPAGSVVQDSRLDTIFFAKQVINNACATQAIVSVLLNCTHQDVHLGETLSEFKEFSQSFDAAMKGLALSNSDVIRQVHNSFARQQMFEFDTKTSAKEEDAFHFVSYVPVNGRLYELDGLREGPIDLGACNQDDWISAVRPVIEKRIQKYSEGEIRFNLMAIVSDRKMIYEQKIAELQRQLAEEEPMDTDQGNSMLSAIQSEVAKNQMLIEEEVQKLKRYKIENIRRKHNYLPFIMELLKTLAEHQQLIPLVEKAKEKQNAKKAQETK
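system = Proteasome-associated human UCH37 deubiquitinase | amount = 0.15 nM proteasome as dispensed | medium = pH 7.4 Tris-HCl (50 mM) with ovalbumin, ATP-MgCl2, DTT | incubation = 30 min preincubation with enzyme, 25 min cleavage at room temperature | detection = AMC fluorescence 355/460 nm | read-out basis = percent inhibition | controls = no-proteasome and no-compound wells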
AHR act cf = AHR activators, confirmation, cell-based, luminescence, luciferase reporter, human. human cells, AHR-responsive luciferase reporter. activation, % at 9 µM. shares compounds with AHR activator. actives 87% (n = 2,300); in the data active = activation above about 49%;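 note: HepG2 hepatoma cells carrying a DRE-driven firefly luciferase reporter; 0% = vehicle wells and 100% = reference agonist wells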
PXR counter = human PXR activators, counter-screen for AHR activator project, cell-based, luciferase luminescence | actives 88% (n = 2,300) | activation, % at 11.6 µM | shares compounds with AHR activator | cell-based PXR reporter; in the data active = activation above about 11%;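 note: human hepatoma DPX-2 cells expressing full-length human PXR; 0% = DMSO and 100% = reference agonist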
Target sequence (O75469 whole entry, looked up): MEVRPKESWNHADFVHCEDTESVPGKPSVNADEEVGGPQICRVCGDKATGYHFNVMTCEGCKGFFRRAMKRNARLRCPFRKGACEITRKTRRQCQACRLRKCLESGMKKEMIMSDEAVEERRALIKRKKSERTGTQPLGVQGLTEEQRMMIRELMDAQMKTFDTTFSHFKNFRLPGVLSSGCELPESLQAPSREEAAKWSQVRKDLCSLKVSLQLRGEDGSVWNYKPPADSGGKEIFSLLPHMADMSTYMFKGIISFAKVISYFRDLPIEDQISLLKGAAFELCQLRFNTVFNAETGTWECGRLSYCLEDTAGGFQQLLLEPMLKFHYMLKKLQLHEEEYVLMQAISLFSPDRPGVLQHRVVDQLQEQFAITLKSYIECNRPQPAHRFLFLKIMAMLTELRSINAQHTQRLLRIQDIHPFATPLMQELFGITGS
An asterisk follows results filed as active; nt = not tested or not shown. Rows were chosen to be rich in hits. Some 3.4% of all compounds tested hit in one or more screens of this group.

SMILES	Arr AP2 block	AHR activator	APOBEC3A inh	APOBEC3G inh	PolyA inh	UCH37 DUB inh	others
CC(=NNC(=O)C1CC1)c1ccc(OC(F)F)cc1OC(F)F	nt	nt	nt	nt	nt	0.3
COc1ccc(NC(=O)c2ccco2)cc1NC(=O)c1ccc(C)cc1	5.0	92.5*	1.5	-0.5	-1.5	3.1	AHR act cf=105.9*;PXR counter=13.1*
COc1ccc(C(=O)Nc2c(O)ccc3ccccc23)cc1	-3.4	79.4*	2.4	3.0	-7.6	6.7	AHR act cf=66.7*;PXR counter=8.1
CCN(CC)c1ccc(C=NNC(=S)NC)c(O)c1	nt	nt	nt	nt	nt	-20.9
CC(=NNC(=O)C(C)Sc1ccccc1)c1ccc([N+](=O)[O-])cc1 (stereo not drawn)	nt	nt	nt	nt	nt	4.6
Cc1cc(SCC(=O)NCCN2C(=O)CSC2=O)nc2c(C)cccc12	43.8	29.6	4.2	2.0	-3.2	3.3
O=c1cc(/C=C/c2cccs2)[nH]c2ccccc12	1.9	4.5	-2.3	-7.3	11.1	-8.2
COc1ccc(-c2nc3ccccc3c(=O)[nH]2)cc1	18.4	110.1*	0.3	-7.6	-14.5	-17.2	AHR act cf=105.9*;PXR counter=23.0*
O=C(NCc1ccc(F)cc1)c1noc2c1CCCC2	5.7	-4.9	-6.8	-2.9	11.9	4.1
CC(=NNc1cc(C(F)(F)F)ccc1Cl)c1ccccc1O	nt	nt	nt	nt	nt	3.6
CCCCCCC1CC(C(C)=NNC(N)=O)OC1=O (stereo not drawn)	nt	nt	nt	nt	nt	2.1
COc1cc(C(C)=O)ccc1OCC(=O)Nc1cc(Cl)ccc1-n1cncn1	-3.2	nt	-0.7	-10.9	nt	0.2
COc1ccc(Cl)cc1Nc1nc(N)c2ccccc2n1	21.1	105.0*	-3.3	-2.5	16.6	-22.9	AHR act cf=115.1*;PXR counter=13.7*
CNC(=O)c1c(NC(=O)c2nc3ccccc3s2)sc2c1CCC2	-1.2	111.8*	-2.8	-6.9	8.5	-7.1	AHR act cf=78.8*;PXR counter=28.6*
Nc1nc(-c2ccccc2)nc(-c2ccccc2O)n1	-2.8	83.9*	-2.0	0.6	-11.9	1.6	AHR act cf=106.6*;PXR counter=13.3*
NC(=O)c1c(NC(=O)c2ccncc2)sc2c1CCCC2	31.2	13.4	1.6	-4.4	-29.2	2.0
CSC(=NC#N)N1CCN(c2cccc(Cl)c2)CC1	21.2	114.6*	0.8	-7.1	9.5	1.5	AHR act cf=6.9;PXR counter=41.1*
O=C(/C=C/c1ccc(Cl)cc1Cl)NC(=S)Nc1ccc(CN2CCOCC2)cc1	33.9	104.6*	-4.2	-7.4	-10.0	4.1	AHR act cf=21.6;PXR counter=82.6*
CCCOc1ccc(-c2cn3ccccc3n2)cc1[N+](=O)[O-]	14.2	-1.4	-2.5	-8.1	-5.8	3.5
COC(=O)c1sccc1NC(=O)c1ccc(Cl)s1	-0.3	20.4	4.5	-1.6	-16.5	0.2
O=c1/c(=C\c2cc([N+](=O)[O-])cc([N+](=O)[O-])c2O)sc2nc3ccccc3n12	0.6	11.6	18.8	36.3	nt	nt
CC(=NNC(=O)COc1ccc(C(C)(C)C)cc1)c1ccc2c(c1)OCCO2	nt	nt	nt	nt	nt	0.4
CC(=O)C1=C(O)C(=O)N(c2nccs2)C1c1ccc(F)cc1 (stereo not drawn)	-0.2	-2.8	-2.1	-1.9	22.0	-15.3
CCOC(=O)c1oc2ccccc2c1NC(=O)COC	10.9	88.8*	-0.8	-0.7	-6.8	-0.3	AHR act cf=104.3*;PXR counter=14.9*
Cc1[nH]nc(Nc2ccccc2)c1[N+](=O)[O-]	11.8	19.7	-1.9	-2.6	-8.3	9.4
SMILES	Arr AP2 block	AHR activator	APOBEC3A inh	APOBEC3G inh	PolyA inh	UCH37 DUB inh	others
O=C(N/N=C/c1c[nH]c2ccccc12)c1cc(-c2ccc3ccccc3c2)n[nH]1	13.2	145.3*	-2.2	-2.5	-18.2	nt	AHR act cf=52.6*;PXR counter=11.7*
COc1cc(C=NNC(=O)CNC(=O)c2ccccc2)ccc1OC(=O)c1cccs1	nt	nt	nt	nt	nt	3.0
CN(C)c1ccc(CCc2ccc(N)cc2)cc1	23.1	-8.4	-4.0	-6.9	-1.9	-60.6
COCc1cc(=O)[nH]c(Nc2nc3ccc(C)cc3o2)n1	-3.6	47.8*	0.5	-0.4	12.8	1.8
COc1ccc(Nc2ccc([N+](=O)[O-])cn2)cc1	-24.6	4.3	1.4	-8.8	-7.9	4.3
Cc1ccc(C=NN=C2SCC(=O)N2CC2CC2)cc1	nt	nt	nt	nt	nt	2.5
CCOC(=O)c1oc2ccccc2c1N	11.5	82.2*	-3.6	-4.9	3.3	-8.5	AHR act cf=122.4*
O=C(N/N=C/c1c[nH]c2ccccc12)c1cc(-c2cccc3ccccc23)n[nH]1	-5.6	91.8*	-1.7	-1.7	6.7	nt	AHR act cf=18.1;PXR counter=5.5
CCOc1ccccc1NC(=O)N1CCC(c2nc3ccccc3[nH]2)CC1	-3.4	2.6	4.2	0.0	1.4	0.7
O=c1[nH]c(NN=Cc2cc3c(cc2[N+](=O)[O-])OCO3)nc2ccccc12	nt	nt	nt	nt	nt	4.1
Clc1ccc(C=NNc2ncnc3ccccc23)cc1Cl	nt	nt	nt	nt	nt	4.6
CC1CCCN(C(=O)c2cc3c(-c4ccc(Cl)cc4)nn(C)c3s2)C1 (stereo not drawn)	-0.3	82.4*	6.0	-1.6	6.5	2.9	AHR act cf=79.8*;PXR counter=22.7*
O=C(Cc1ccc(O)cc1)NN=Cc1cccs1	nt	nt	nt	nt	nt	1.8
O=C(NNC(=O)c1sccc1-n1cccc1)Nc1ccccc1	27.5	92.2*	-2.1	-8.3	14.4	3.5	AHR act cf=126.5*;PXR counter=60.9*
O=C(Nc1cccc(C(=O)Nc2ccc(Cl)cn2)c1)c1ccccc1	-1.5	82.1*	-0.2	-0.7	-15.1	1.2	AHR act cf=12.1;PXR counter=18.6*
COc1ccc(Nc2nc(-c3sc(N)nc3C)cs2)cc1	-3.1	46.2	-1.6	2.9	1.1	7.7
Cc1cccnc1Nc1nc(-c2ccc(F)cc2)cs1	22.3	125.6*	3.7	4.5	-15.1	1.7	AHR act cf=131.5*;PXR counter=16.8*
CCCOc1ccc(C(CC(=O)O)NC(=O)c2sc3ccccc3c2Cl)cc1 (stereo not drawn)	-14.9	0.9	1.0	-1.2	-7.9	-2.6
COc1ccc(OC)c(C=NNC(=O)c2ccc[n+](CC(=O)c3ccccc3)c2)c1	nt	nt	nt	nt	nt	1.6
CNCc1ccccc1OCC(=O)Nc1ccccc1OC	8.2	69.3*	1.7	-3.0	-3.3	0.5
Cc1ccccc1OCCC(=O)Nc1ccc(S(=O)(=O)N(C)C2CCN(C)CC2)cc1	3.5	-3.2	1.2	7.3	12.1	-1.2
O=[N+]([O-])c1cccc(C(=Nc2ccccc2Cl)NO)c1	-9.3	85.3*	1.1	-7.0	-8.7	1.4	AHR act cf=73.4*;PXR counter=50.2*
O=C(NC(=S)Nc1sc2c(c1C(=O)O)CCCC2)c1ccccc1	11.9	80.6*	-4.9	-4.6	23.8	nt	AHR act cf=111.7*;PXR counter=16.1*
Cc1cccc(NC(=O)CSc2ncnc3nc[nH]c23)c1C	-1.8	-1.8	34.3	8.2	9.5	0.4

Assay outcomes from PubChem.
